Measured values reported in ChEMBL document CHEMBL4007483, “Design, synthesis and potent cytotoxic activity of novel 7-(N-[(substituted-sulfonyl)piperazinyl]-methyl)-camptothecin derivatives” (Bioorg Med Chem Lett, 2017).

Key:
Assay type in all cases: functional, cell-based
A549 = assay: Cytotoxicity against human A549 cells after 72 hrs by sulforhodamine B assay; settings: A549, 72 h
Procedure, shortened: (§1)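 Cells seeded at 3–5 × 10^3 per well in RPMI-1640 with 10% FBS containing graded sample concentrations, exposed 72 h. Attached cells fixed with cold 50% trichloroacetic acid 30 min, stained with 0.04% SRB 30 min. Bound dye solubilized in 10 mM Tris-base, absorbance read at 515 nm; IC50 from concentration series.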

[1] = Cytotoxicity against human KBVIN cells after 72 hrs by sulforhodamine B assay; procedure, shortened: as §1
MDA-MB-231 = assay: Cytotoxicity against human MDA-MB-231 cells after 72 hrs by sulforhodamine B assay; settings: MDA-MB-231, 72 h; procedure, shortened: as §1
MCF7 = assay: Cytotoxicity against human MCF7 cells after 72 hrs by sulforhodamine B assay; settings: MCF7, 72 h; procedure, shortened: as §1
KB = assay: Cytotoxicity against human KB cells after 72 hrs by sulforhodamine B assay; procedure, shortened: as §1

| SMILES | IC50 (A549) [nM] | IC50 [1] [nM] | IC50 (MDA-MB-231) [nM] | IC50 (MCF7) [nM] | IC50 (KB) [nM] |
| --- | --- | --- | --- | --- | --- |
| CC[C@@]1(O)C(=O)OCc2c1cc1n(c2=O)Cc2cc3ccccc3nc2-1 [CAMPTOTHECIN] | 8.63 | 15.7 | 307 | 87.5 | 50 |
| CC[C@@]1(O)C(=O)OCc2c1cc1n(c2=O)Cc2c-1nc1ccccc1c2CN1CCN(S(=O)(=O)N(C)C)CC1 | 7.22 | 141 | 336 | 71.5 | 78.6 |
| CC[C@@]1(O)C(=O)OCc2c1cc1n(c2=O)Cc2c-1nc1ccccc1c2CN1CCN(S(=O)(=O)c2ccc3ccccc3c2)CC1 | 13 | 165 | 113 | 81.3 | 44.2 |
| CC[C@@]1(O)C(=O)OCc2c1cc1n(c2=O)Cc2c-1nc1ccccc1c2CN1CCN(S(=O)(=O)c2cc(F)cc(F)c2)CC1 | 0.7 | 266 | 82.6 | 56.3 | 21 |
| CC[C@@]1(O)C(=O)OCc2c1cc1n(c2=O)Cc2c-1nc1ccccc1c2CN1CCN(S(=O)(=O)c2cc(OC)cc(OC)c2)CC1 | 1.42 | 1.2 | 6.4 | 34 | 2.9 |
| CCc1c2c(nc3ccc(OC(=O)N4CCC(N5CCCCC5)CC4)cc13)-c1cc3c(c(=O)n1C2)COC(=O)[C@]3(O)CC [IRINOTECAN] |  | > 20000 |  |  |  |
| CC[C@@]1(O)C(=O)OCc2c1cc1n(c2=O)Cc2c-1nc1ccccc1c2CN1CCN(S(=O)(=O)c2ccc(F)cc2)CC1 | 0.5 | 25.7 | 62.8 | 37.6 | 76.3 |
| CC[C@@]1(O)C(=O)OCc2c1cc1n(c2=O)Cc2c-1nc1ccccc1c2CN1CCN(S(=O)(=O)c2ccc(C(C)C)cc2)CC1 | 4.37 | 81.4 | 122 | 67.6 | 15.9 |
| CC[C@@]1(O)C(=O)OCc2c1cc1n(c2=O)Cc2c-1nc1ccccc1c2CN1CCN(S(=O)(=O)c2ccc(Cl)cc2)CC1 | 6.92 | 20.2 | 75.4 | 34.5 | 96.9 |
| CC[C@@]1(O)C(=O)OCc2c1cc1n(c2=O)Cc2c-1nc1ccccc1c2CN1CCN(S(=O)(=O)c2ccc(C)cc2)CC1 | 0.89 | 34.6 | 84.2 | 18.2 | 84.5 |
| CC[C@@]1(O)C(=O)OCc2c1cc1n(c2=O)Cc2c-1nc1ccccc1c2CN1CCN(S(=O)(=O)c2cccs2)CC1 | 0.21 | 57.5 | 30.5 | 8 | 71.3 |
| CC[C@@]1(O)C(=O)OCc2c1cc1n(c2=O)Cc2cc3c(CN(C)C)c(O)ccc3nc2-1 [TOPOTECAN] |  | 287 |  |  |  |
| CC[C@@]1(O)C(=O)OCc2c1cc1n(c2=O)Cc2c-1nc1ccccc1c2CN1CCN(S(=O)(=O)c2cccnc2)CC1 | 21.9 | 327 | 106 | 61 | 67.8 |
| CC[C@@]1(O)C(=O)OCc2c1cc1n(c2=O)Cc2c-1nc1ccccc1c2CN1CCN(S(=O)(=O)c2ccc(OC)cc2)CC1 | 5.36 | 142 | 124 | 70.9 | 20.7 |
| CC[C@@]1(O)C(=O)OCc2c1cc1n(c2=O)Cc2c-1nc1ccccc1c2CN1CCN(S(=O)(=O)Cc2ccccc2)CC1 | 27.4 | 416 | 552 | 362 | 195 |
| CC[C@@]1(O)C(=O)OCc2c1cc1n(c2=O)Cc2c-1nc1ccccc1c2CN1CCN(S(=O)(=O)c2ccc([N+](=O)[O-])cc2)CC1 | 29.7 | 481 | 350 | 96.2 | 55.5 |
| CC[C@@]1(O)C(=O)OCc2c1cc1n(c2=O)Cc2c-1nc1ccccc1c2CN1CCN(S(=O)(=O)c2ccccc2)CC1 | 0.25 | 70.4 | 46.4 | 4.9 | 2 |
| CCc1ccc(S(=O)(=O)N2CCN(Cc3c4c(nc5ccccc35)-c3cc5c(c(=O)n3C4)COC(=O)[C@]5(O)CC)CC2)cc1 | 0.65 | 126 | 105 | 61.8 | 10.9 |
| CCCCS(=O)(=O)N1CCN(Cc2c3c(nc4ccccc24)-c2cc4c(c(=O)n2C3)COC(=O)[C@]4(O)CC)CC1 | 4.01 | 203 | 134 | 74.9 | 8.5 |
